The text below walks through data of ChEMBL document CHEMBL3259739, “Synthesis and structure-activity relationship of trisubstituted thiazoles as Cdc7 kinase inhibitors” (Eur J Med Chem, 2014).

Series [1] has as its target T1, CDC7/DBF4 (Cell division cycle 7-related protein kinase/Activator of S phase kinase) (Homo sapiens, UniProt O00311). The series can be described thus: Inhibition of Cdc7/Dbf4 (unknown origin) using 54 uM of ATP as substrate by AlphaScreen assay. The format is protein-complex assay.
The target in series [2] is T1, CDC7/DBF4 (Cell division cycle 7-related protein kinase/Activator of S phase kinase). The series can be described thus: Inhibition of Cdc7/Dbf4 (unknown origin) using 18 uM of ATP as substrate by AlphaScreen assay. The format is protein-complex assay. On the technique in general: Alpha assays give light when donor and acceptor beads are brought close together.
The target is the same in series [3]. Put plainly: Inhibition of Cdc7/Dbf4 (unknown origin) using 9 uM of ATP as substrate by AlphaScreen assay. The class given is protein-complex assay.
Series [4] shares this target. The series can be described thus: Inhibition of Cdc7/Dbf4 (unknown origin) using 2 uM of ATP as substrate by AlphaScreen assay. The format is protein-complex assay.
The target is the same in series [5]. Put plainly: Inhibition of Cdc7/Dbf4 (unknown origin) using 0.667 uM of ATP as substrate by AlphaScreen assay. The format is protein-complex assay.
Series [6] has the same target. Put plainly: Inhibition of Cdc7/Dbf4 (unknown origin) using 0.111 uM of ATP as substrate by AlphaScreen assay. The class given is protein-complex assay.
Series [7] shares this target. The series can be described thus: Inhibition of Cdc7/Dbf4 (unknown origin) using 0.074 uM of ATP as substrate by AlphaScreen assay. The class given is protein-complex assay.
For series [8] the target is unchanged. The series can be described thus: Inhibition of Cdc7/Dbf4 (unknown origin) using 0.037 uM of ATP as substrate by AlphaScreen assay. The class given is protein-complex assay.
Series [9] has the same target. The series can be described thus: Inhibition of Cdc7/Dbf4 (unknown origin) using 0.025 uM of ATP as substrate by AlphaScreen assay. The class given is protein-complex assay.
Series [10] has the same target. Put plainly: Inhibition of Cdc7/Dbf4 (unknown origin) using 0.012 uM of ATP as substrate by AlphaScreen assay. The format is protein-complex assay. Put shortly:
(§1)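 AlphaScreen with 6 nM Cdc7/Dbf4 and 10 nM biotinylated His/avitag MCM2 (aa1-467) substrate. Phospho-Ser53 MCM2 detected with antibody-bound Protein A acceptor and streptavidin donor beads. Rates fitted by Michaelis–Menten and double-reciprocal plots.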

Series [11] in a line: Clearance in Sprague-Dawley rat at 2 mg/kg, iv. The class given is ADME, organism-based. Further details: dose 2 mg/kg, route intravenous. As to conditions: in vivo.
Series [12] is described as follows: Mean residence time in Sprague-Dawley rat at 2 mg/kg, iv. The class given is ADME, organism-based. Details: dose 2 mg/kg, route intravenous. As to conditions: in vivo.
Series [13] is described as follows: Half life in Sprague-Dawley rat at 2 mg/kg, iv. Further details: dose 2 mg/kg, route intravenous. The settings on record: in vivo. The class given is ADME, organism-based.
Series [14] is described as follows: AUC (0 to t) in Sprague-Dawley rat at 5 mg/kg, po. Details: dose 5 mg/kg, route oral. The class given is ADME, organism-based. As to conditions: plasma.
Series [15] in a line: Apparent oral clearance in Sprague-Dawley rat at 5 mg/kg, po. The class given is ADME, organism-based. Details: dose 5 mg/kg, route oral. The settings on record: in vivo.
Series [16] in a line: Terminal half life in Sprague-Dawley rat at 5 mg/kg, po. The class given is ADME, organism-based. Further details: dose 5 mg/kg, route oral. The settings on record: in vivo, read-out: beta t1/2 (converted). In outline: (§2)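 Male Sprague-Dawley rats given 5 mg/kg orally in 2% HPMC, 1% Tween80, pH2 (an iv arm received 2 mg/kg in DMSO). Plasma was sampled from 0.25 to 24 h and analyzed by LC/MS.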

The nature of series [17]: Tmax in Sprague-Dawley rat at 5 mg/kg, po. The class given is ADME, organism-based. Further details: dose 5 mg/kg, route oral. The settings on record: in vivo. In outline:
as §2

The subject of series [18] is Mus musculus. Put plainly: Inhibition of Cdc7/Dbf4 in NCR nude mouse xenografted with human HCT116 cells assessed as reduction of phosphorylated MCM2 level in tumor at 50 mg/kg, iv after 3 hrs. The format is functional. The settings on record: HCT-116, 3 h. In outline:
(§3)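 Female athymic NCR/nu mice, 4–6 weeks old, bearing subcutaneous HCT-116 xenografts (5 × 10^6 cells in Matrigel) grown to about 250 mm3. Single iv dose formulated in 20% HPbCD, 1% HPMC, 1% PluronicF68, pH7 at 10 mg/ml; three mice per group. Tumors were homogenized in Tris lysis buffer with protease and phosphatase inhibitors. MSD capture with total MCM2 antibody, then phospho-Ser53 or total MCM2 detection by chemiluminescence; inhibition taken from the phospho/total ratio.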
Background: Xenograft models place foreign cells or tissue in a host animal.

Series [19] relates to Mus musculus. Put plainly: Inhibition of Cdc7/Dbf4 in NCR nude mouse xenografted with human HCT116 cells assessed as reduction of phosphorylated MCM2 level in tumor at 50 mg/kg, iv after 6 hrs. The format is functional. As to conditions: HCT-116, 6 h. In outline: as §3
For series [20], the system named is Mus musculus. The series can be described thus: Inhibition of Cdc7/Dbf4 in NCR nude mouse xenografted with human HCT116 cells assessed as reduction of phosphorylated MCM2 level in tumor at 50 mg/kg, iv after 16 hrs. The class given is functional, organism-based. The settings on record: HCT-116. Further details: dose 50 mg/kg. Put shortly: as §3
In series [21] the test system is Mus musculus. The series can be described thus: Toxicity in NCR nude mouse xenografted with human HCT116 cells at 50 mg/kg, iv. The format is organism-based, HCT-116. Details: dose 50 mg/kg, route intravenous. As to conditions: in vivo. In outline:
(§4)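 Female athymic NCR/nu mice bearing subcutaneous HCT-116 xenografts (about 250 mm3) received a single iv dose in 20% HPbCD, 1% HPMC, 1% PluronicF68, pH7 (10 mg/ml); three mice per group. Tolerability was judged by observation over the 1–16 h sampling period.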

In series [22] the test system is Plasma. The series can be described thus: Unbound plasma concentration in NCR nude mouse xenografted with human HCT116 cells at 50 mg/kg, iv after 1 hr. As to conditions: in vivo. Details: dose 50 mg/kg, route intravenous. The format is ADME, organism-based, HCT-116. In outline: (§5)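 HCT-116 xenograft NCR/nu mice (three per group) were given a single iv dose in 20% HPbCD, 1% HPMC, 1% PluronicF68, pH7 at 10 mg/ml. Plasma collected at the time points was measured by LC/MS. Values were converted to unbound concentrations using percent plasma protein binding in mouse serum.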

For series [23], the system named is Mus musculus. The series can be described thus: Inhibition of Cdc7/Dbf4 in NCR nude mouse xenografted with human HCT116 cells assessed as reduction of phosphorylated MCM2 level in tumor at 150 mg/kg, iv after 3 hrs. The format is functional. As to conditions: HCT-116, 3 h. In outline:
as §3

The subject of series [24] is Mus musculus. Put plainly: Inhibition of Cdc7/Dbf4 in NCR nude mouse xenografted with human HCT116 cells assessed as reduction of phosphorylated MCM2 level in tumor at 150 mg/kg, iv after 6 hrs. The class given is functional. The settings on record: HCT-116, 6 h. In outline:
as §3

Series [25] deals with Plasma. Put plainly: Unbound plasma concentration in NCR nude mouse xenografted with human HCT116 cells at 150 mg/kg, iv after 6 hrs. The settings on record: in vivo. Details: dose 150 mg/kg, route intravenous. The class given is ADME, organism-based, HCT-116. Put shortly: as §5
The test system of series [26] is Mus musculus. Put plainly: Toxicity in NCR nude mouse xenografted with human HCT116 cells assessed as appearance of moribund at 150 mg/kg, iv after 6 hrs. The format is organism-based, HCT-116. Details: dose 150 mg/kg, route intravenous. As to conditions: in vivo. In outline:
as §4

Series [27] has as its target T2, CDC7/DBF4 (Cell division cycle 7-related protein kinase/Activator of S phase kinase) (Homo sapiens) (UniProt Q9UBU7+O00311). The series can be described thus: Competitive inhibition of Cdc7/Dbf4 (unknown origin) using ATP as substrate by Michaelis-Menton/double-reciprocal plot analysis. The format is protein-complex assay. Put shortly:
as §1

Series [28] addresses T1, CDC7/DBF4 (Cell division cycle 7-related protein kinase/Activator of S phase kinase). The series can be described thus: Inhibition of Cdc7/Dbf4 (unknown origin) using 1.5 uM of ATP as substrate by AlphaScreen assay. The class given is protein-complex assay. Put shortly:
(§6)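 Mechanism-of-action AlphaScreen run with 6 nM Cdc7/Dbf4 and 10 nM biotinylated MCM2 substrate. […] Reaction time was 2 h. Phospho-Ser53 MCM2 was read by antibody-bound acceptor beads with streptavidin donor beads. Rates and Ki were fitted to a competitive inhibition model.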

For series [29] the target is unchanged. The series can be described thus: Inhibition of Cdc7/Dbf4 (unknown origin) using 0.75 uM of ATP as substrate by AlphaScreen assay. The class given is protein-complex assay. Put shortly:
as §6

Series [30] has the same target. The series can be described thus: Inhibition of Cdc7/Dbf4 (unknown origin) using 0.094 uM of ATP as substrate by AlphaScreen assay. The format is protein-complex assay. Put shortly:
as §6

Series [31] is described as follows: Apparent permeability of the compound in pig LLC-PK1 cells. The class given is ADME, cell-based, Sus scrofa.
The test system of series [32] is MDR1. Put plainly: Apparent permeability of the compound in pig LLC-PK1 cells expressing MDR1. The format is ADME, cell-based, Sus scrofa.
The subject of series [33] is rat MDR1. Put plainly: Efflux ratio of permeability of the compound in pig LLC-PK1 cells expressing rat MDR1. The format is ADME, cell-based, Sus scrofa.
Series [34] deals with T2, CDC7/DBF4 (Cell division cycle 7-related protein kinase/Activator of S phase kinase) (Homo sapiens). The series can be described thus: Ratio of IC50 for Cdc7/Dbf4 in human HCT116 cells to IC50 for Cdc7/Dbf4 (unknown origin). The format is cell-based. As to conditions: HCT-116.

Usually pIC50 stands for the negative decadic logarithm of the IC50, by convention in mol/L. Read a low pIC50 as a high IC50. Usually clearance stands for a measure of how efficiently the substance is removed, as volume per time. Low readings indicate inefficient removal, high ones efficient removal. Broadly, the MRT is the average time that molecules of a dose stay in the body. The term AUC(0-t) denotes the area under the concentration-time curve up to a stated or last time point. What is called CL/F is clearance divided by bioavailability, as obtained after extravascular dosing. The Tmax is the time from dosing to the highest level. Broadly, the inhibition in vivo is how much of the control response was suppressed. For orientation: Papp means the rate of passage across a membrane or cell layer, normalised by area and donor concentration. For orientation: efflux ratio means a quotient of directional permeabilities that is used to spot active efflux.

pIC50: −log10 of the molar value. Calls of active or inactive are those of the source. The calls are words filed in the database; no cut-off is given here.

As for `NC(=O)c1sc(-c2ccnc(N)n2)nc1-c1ccc(Cl)cc1Cl`, the pIC50 was 7.07 in series [1]; 7.64 in [2]; 7.74 in series [3]; 8.00 in series [4]; 7.85 in series [5]; 7.54 in series [6]. For the same molecule, the negative-log IC50 (pIC50) is 7.19 in series [7], 7.20 in series [8], 7.40 in [9] and 7.77 in series [10]. For the same molecule, the clearance in [11] was 64.8 mL/min/kg. The molecule further gave a mean residence time MRT in [12] of 1.15 h. In addition, the half-life was 6.56 h in series [13] and 3.73 h in series [16]. The same molecule came in with an AUC(0-t) in series [14] of 83.3 ng·h/mL. Besides, the apparent clearance (CL/F) in series [15] is 1050 mL/min/kg. Also, in series [17], the Tmax came out at 2.17 h. Further, the results for the inhibition in vivo at 50 mg/kg in [18] and in series [19] were 39% and 20%, respectively. In addition, the inhibition result in [20] was “inactive”. Also, the results for the Activity entry in [21] and in series [26] were “Non-toxic” and “Toxic”, respectively. Besides, the “Cp(f)” value in series [22] and in [25] was greater than 1000 nM each time. Further, the inhibition in vivo at 150 mg/kg in series [23] amounted to 38%; in series [24] it was 31%.
Take `CCOC(=O)c1sc(-c2ccncc2)nc1O`: in series [27], the inhibition result was “Active”. The pIC50 is 6.50 in series [28], 6.50 in series [29] and 6.28 in series [30]. Also, the Papp in series [31] and in series [32] was no less than 8.9 ×10⁻⁶ cm/s in each case. In addition, the efflux ratio in [33] was found to be 1.
As for `COc1ccc(-c2nc(-c3ccnc(N)n3)sc2C(N)=O)c(Cl)c1`, the Ratio IC50 in series [34] is greater than 30.
